Reference: ChEMBL document CHEMBL3227968, “Synthesis and antitumor activity of water-soluble (2-chloroethyl)nitrosoureas” (1979)
Activity calls are given as the source filed them. No cut-off for these calls is given here.

Legend:
L1210 [1] = experiment: Antitumor activity against mouse L1210 cells allografted in mouse assessed as tumor inhibition at 4 mg/kg, ip single dose relative to control; format: functional; settings: route intraperitoneal
Summary of the method: (§1)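 L1210 leukemia, 10⁶ cells per mouse inoculated ip. Single ip dose given on day 1. Median survival time expressed as %T/C = (MST treated/MST control) × 100, with T/C > 125 counted as significant. Mice surviving at 30 days were recorded, six mice per treatment dose.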

L1210 [2] = experiment: Antitumor activity against mouse L1210 cells allografted in mouse assessed as median survival time at 32 mg/kg, ip single dose relative to control; format: functional; settings: route intraperitoneal; summary of the method: as §1
L1210 [3] = experiment: Antitumor activity against mouse L1210 cells allografted in mouse assessed as mouse survival after 30 days at 1 mg/kg, ip single dose relative to control; format: functional, organism-based; parameters: dose 1 mg/kg
Summary of the method: (§2)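 L1210 leukemia, 10⁶ cells implanted ip per mouse. One ip dose given on day 1. Six mice per dose level. Survivors counted at day 30. Median survival time also recorded as %T/C = (MST treated/MST control) × 100, with T/C > 125 taken as significant.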

L1210 [4] = experiment: Antitumor activity against mouse L1210 cells allografted in mouse assessed as tumor inhibition at 2 mg/kg, ip single dose relative to control; format: functional; settings: route intraperitoneal; summary of the method: as §1
L1210 [5] = experiment: Antitumor activity against mouse L1210 cells allografted in mouse assessed as tumor inhibition at 16 mg/kg, ip single dose relative to control; format: functional; settings: route intraperitoneal; summary of the method: as §1
L1210 [6] = experiment: Antitumor activity against mouse L1210 cells allografted in mouse assessed as mouse survival after 30 days at 128 mg/kg, ip single dose relative to control; format: functional, organism-based; parameters: dose 128 mg/kg; summary of the method: as §2
L1210 [7] = experiment: Antitumor activity against mouse L1210 cells allografted in mouse assessed as mouse survival after 30 days at 8 mg/kg, ip single dose relative to control; format: functional, organism-based; parameters: dose 8 mg/kg; summary of the method: as §2
L1210 [8] = experiment: Antitumor activity against mouse L1210 cells allografted in mouse assessed as mouse survival after 30 days at 4 mg/kg, ip single dose relative to control; format: functional, organism-based; parameters: dose 4 mg/kg; summary of the method: as §2
L1210 [9] = experiment: Antitumor activity against mouse L1210 cells allografted in mouse assessed as tumor inhibition at 128 mg/kg, ip single dose relative to control; format: functional; settings: route intraperitoneal; summary of the method: as §1
L1210 [10] = experiment: Antitumor activity against mouse L1210 cells allografted in mouse assessed as mouse survival after 30 days at 16 mg/kg, ip single dose relative to control; format: functional, organism-based; parameters: dose 16 mg/kg; summary of the method: as §2
L1210 [11] = experiment: Antitumor activity against mouse L1210 cells allografted in mouse assessed as tumor inhibition at 64 mg/kg, ip single dose relative to control; format: functional; settings: route intraperitoneal; summary of the method: as §1
L1210 [12] = experiment: Antitumor activity against mouse L1210 cells allografted in mouse assessed as tumor inhibition at 1 mg/kg, ip single dose relative to control; format: functional; settings: route intraperitoneal; summary of the method: as §1
L1210 [13] = experiment: Antitumor activity against mouse L1210 cells allografted in mouse assessed as mouse survival after 30 days at 2 mg/kg, ip single dose relative to control; format: functional, organism-based; parameters: dose 2 mg/kg; summary of the method: as §2
L1210 [14] = experiment: Antitumor activity against mouse L1210 cells allografted in mouse assessed as tumor inhibition at 8 mg/kg, ip single dose relative to control; format: functional; settings: route intraperitoneal; summary of the method: as §1
L1210 [15] = experiment: Antitumor activity against mouse L1210 cells allografted in mouse assessed as tumor inhibition at 2 mg/kg, ip qd for 8 days relative to control; format: functional; settings: route intraperitoneal
Summary of the method: (§3)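 L1210 leukemia, 10⁶ cells per mouse implanted ip. Dosing ip once daily for 8 days from day 1, with solutions prepared fresh daily. Read-out: median survival time as %T/C = (MST treated/MST control) × 100, with T/C > 125 taken as significant inhibition. Survivors counted at 30 days, six mice per dose.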

L1210 [16] = experiment: Antitumor activity against mouse L1210 cells allografted in mouse assessed as mouse survival after 30 days at 4 mg/kg, ip qd for 8 days relative to control; format: functional, organism-based; parameters: dose 4 mg/kg
Summary of the method: as §2, with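 “Dosing” for “One”, “once daily for 8 days starting” for “dose given on”, “1, with solutions prepared fresh daily.” for “1.”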

L1210 [17] = experiment: Antitumor activity against mouse L1210 cells allografted in mouse assessed as mouse survival after 30 days at 32 mg/kg, ip qd for 8 days relative to control; format: functional, organism-based; parameters: dose 32 mg/kg
Summary of the method: as §2, with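 “Dosing” for “One”, “once daily for 8 days starting” for “dose given on”, “1, with solutions prepared fresh daily.” for “1.”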

L1210 [18] = experiment: Antitumor activity against mouse L1210 cells allografted in mouse assessed as median survival time at 32 mg/kg, ip qd for 8 days relative to control; format: functional; settings: route intraperitoneal; summary of the method: as §3
L1210 [19] = experiment: Antitumor activity against mouse L1210 cells allografted in mouse assessed as tumor inhibition at 0.5 mg/kg, ip qd for 8 days relative to control; format: functional; settings: route intraperitoneal; summary of the method: as §3
L1210 [20] = experiment: Antitumor activity against mouse L1210 cells allografted in mouse assessed as tumor inhibition at 0.25 mg/kg, ip qd for 8 days relative to control; format: functional; settings: route intraperitoneal; summary of the method: as §3
L1210 [21] = experiment: Antitumor activity against mouse L1210 cells allografted in mouse assessed as mouse survival after 30 days at 2 mg/kg, ip qd for 8 days relative to control; format: functional, organism-based; parameters: dose 2 mg/kg
Summary of the method: as §2, with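 “Dosing” for “One”, “once daily for 8 days starting” for “dose given on”, “1, with solutions prepared fresh daily.” for “1.”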

L1210 [22] = experiment: Antitumor activity against mouse L1210 cells allografted in mouse assessed as tumor inhibition at 1 mg/kg, ip qd for 8 days relative to control; format: functional; settings: route intraperitoneal; summary of the method: as §3
L1210 [23] = experiment: Antitumor activity against mouse L1210 cells allografted in mouse assessed as tumor inhibition at 16 mg/kg, ip qd for 8 days relative to control; format: functional; settings: route intraperitoneal; summary of the method: as §3
L1210 [24] = experiment: Antitumor activity against mouse L1210 cells allografted in mouse assessed as mouse survival after 30 days at 1 mg/kg, ip qd for 8 days relative to control; format: functional, organism-based; parameters: dose 1 mg/kg
Summary of the method: as §2, with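 “Dosing” for “One”, “once daily for 8 days starting” for “dose given on”, “1, with solutions prepared fresh daily.” for “1.”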

L1210 [25] = experiment: Antitumor activity against mouse L1210 cells allografted in mouse assessed as tumor inhibition at 8 mg/kg, ip qd for 8 days relative to control; format: functional; settings: route intraperitoneal; summary of the method: as §3
L1210 [26] = experiment: Antitumor activity against mouse L1210 cells allografted in mouse assessed as mouse survival after 30 days at 0.25 mg/kg, ip qd for 8 days relative to control; format: functional, organism-based; parameters: dose 0.25 mg/kg
Summary of the method: as §2, with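 “Dosing” for “One”, “once daily for 8 days starting” for “dose given on”, “1, with solutions prepared fresh daily.” for “1.”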

L1210 [27] = experiment: Antitumor activity against mouse L1210 cells allografted in mouse assessed as mouse survival after 30 days at 16 mg/kg, ip qd for 8 days relative to control; format: functional, organism-based; parameters: dose 16 mg/kg
Summary of the method: as §2, with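 “Dosing” for “One”, “once daily for 8 days starting” for “dose given on”, “1, with solutions prepared fresh daily.” for “1.”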

L1210 [28] = experiment: Antitumor activity against mouse L1210 cells allografted in mouse assessed as tumor inhibition at 4 mg/kg, ip qd for 8 days relative to control; format: functional; settings: route intraperitoneal; summary of the method: as §3
L1210 [29] = experiment: Antitumor activity against mouse L1210 cells allografted in mouse assessed as mouse survival after 30 days at 0.5 mg/kg, ip qd for 8 days relative to control; format: functional, organism-based; parameters: dose 0.5 mg/kg
Summary of the method: as §2, with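 “Dosing” for “One”, “once daily for 8 days starting” for “dose given on”, “1, with solutions prepared fresh daily.” for “1.”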

L1210 [30] = experiment: Antitumor activity against mouse L1210 cells allografted in mouse assessed as mouse survival after 30 days at 8 mg/kg, ip qd for 8 days relative to control; format: functional, organism-based; parameters: dose 8 mg/kg
Summary of the method: as §2, with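 “Dosing” for “One”, “once daily for 8 days starting” for “dose given on”, “1, with solutions prepared fresh daily.” for “1.”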

L1210 [31] = experiment: Antitumor activity against mouse L1210 cells allografted in mouse assessed as mouse survival after 30 days at 32 mg/kg, ip single dose relative to control; format: functional, organism-based; parameters: dose 32 mg/kg; summary of the method: as §2

| Compound | T/C (L1210 [1]) [%] | T/C (L1210 [2]) [%] | T/C (L1210 [4]) [%] | T/C (L1210 [5]) [%] | Survival (L1210 [7]) | Survival (L1210 [8]) | Survival (L1210 [13]) | T/C (L1210 [14]) [%] | T/C (L1210 [15]) [%] | T/C (L1210 [18]) [%] | T/C (L1210 [19]) [%] | T/C (L1210 [20]) [%] | Survival (L1210 [21]) | T/C (L1210 [22]) [%] | T/C (L1210 [23]) [%] | Survival (L1210 [24]) | T/C (L1210 [25]) [%] | Survival (L1210 [26]) | T/C (L1210 [28]) [%] | Survival (L1210 [29]) | further results |
| --- | --- | --- | --- | --- | --- | --- | --- | --- | --- | --- | --- | --- | --- | --- | --- | --- | --- | --- | --- | --- | --- |
| O=NN(CCCl)C(=O)N[C@H]1[C@@H](O)[C@@H](O)[C@H](NC(=O)N(CCCl)N=O)[C@H](O)[C@@H]1O | 136 | >471 | 129 | >243 | inactive | inactive | inactive | 171 | – | – | – | – | – | – | – | – | – | – | – | – | Survival (L1210 [3]): inactive; Survival (L1210 [6]): inactive; T/C (L1210 [9]): 293%; Survival (L1210 [10]): inactive; T/C (L1210 [11]): 286%; T/C (L1210 [12]): 114% |
| O=NN(CCCl)C(=O)N[C@H]1[C@H](O)[C@@H](O)[C@@H](O)[C@@H]1O | – | – | – | – | – | – | – | – | 171 | 143 | 107 | 100 | inactive | 114 | 171 | inactive | 336 | inactive | 229 | inactive | Survival (L1210 [16]): inactive; Survival (L1210 [17]): inactive; Survival (L1210 [27]): inactive |
| O=NN(CCCl)C(=O)NCCCl [CARMUSTINE] | 143 | >471 | 114 | 271 | inactive | inactive | inactive | 193 | 114 | 193 | 100 | 100 | inactive | 100 | >471 | inactive | 293 | inactive | 193 | inactive | Survival (L1210 [16]): inactive; Survival (L1210 [30]): inactive; Survival (L1210 [27]): Active |
| O=NN(CCCl)C(=O)N[C@H]1[C@H](O)[C@H](O)[C@H](O)[C@@H]1O | – | – | – | – | – | – | – | – | 143 | 186 | 114 | 107 | inactive | 114 | >471 | inactive | >471 | inactive | 250 | inactive | Survival (L1210 [17]): inactive; Survival (L1210 [27]): Active |
| O=NN(CCCl)C(=O)N[C@H]1[C@@H](O)[C@@H](O)[C@H](NC(=O)N(CCCl)N=O)[C@@H](O)[C@@H]1O | 171 | 136 | 150 | >471 | inactive | inactive | inactive | 214 | – | – | – | – | – | – | – | – | – | – | – | – | Survival (L1210 [31]): inactive |
| O=NN(CCCl)C(=O)N[C@@H]1[C@H](O)[C@H](NC(=O)N(CCCl)N=O)[C@@H](O)[C@H](O)[C@H]1O | 114 | 214 | 121 | 179 | inactive | inactive | inactive | 171 | – | – | – | – | – | – | – | – | – | – | – | – | Survival (L1210 [3]): inactive; Survival (L1210 [6]): inactive; T/C (L1210 [9]): 86%; Survival (L1210 [31]): inactive; Survival (L1210 [10]): inactive; T/C (L1210 [11]): 250%; T/C (L1210 [12]): 100% |
| O=NN(CCCl)C(=O)N[C@H]1[C@H](O)[C@H](O)[C@@H](O)[C@@H]1O | – | – | – | – | – | – | – | – | 221 | 171 | 114 | 144 | inactive | 157 | >471 | inactive | 243 | inactive | 207 | inactive | Survival (L1210 [17]): inactive; Survival (L1210 [30]): inactive |
